Reference: PubChem BioAssay AID588418 (The Scripps Research Institute Molecular Screening Center, 2011)
Active and inactive are the calls of the source.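 The calls were made as follows: active = IC50 at or below 1000 nM; inactive = IC50 above 1000 nM.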

Target: Protein-arginine deiminase type-4 (Homo sapiens) (UniProt Q9UM07)
Assay: PAD4 enzyme inhibition potency, late-stage follow-up, biochemical, BAEE substrate, citrulline absorbance, 7-point 0-10 µM (AID 588418)
Settings: recombinant PAD4, BAEE citrulline colorimetric absorbance
How it was run: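 Material: Recombinant PAD4 | Quantity: 0.2 µM PAD4 enzyme in the reaction | Signal: Colorimetric citrulline absorbance at 540 nm, diacetyl monoxime/thiosemicarbazide reagent | Incubation: 15 min pre-incubation and 15 min reaction, 37 °C | Medium: Tris-HCl pH 7.6, CaCl2, DTT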

Chain of Protein-arginine deiminase type-4 (Homo sapiens) (Q9UM07 whole entry, looked up): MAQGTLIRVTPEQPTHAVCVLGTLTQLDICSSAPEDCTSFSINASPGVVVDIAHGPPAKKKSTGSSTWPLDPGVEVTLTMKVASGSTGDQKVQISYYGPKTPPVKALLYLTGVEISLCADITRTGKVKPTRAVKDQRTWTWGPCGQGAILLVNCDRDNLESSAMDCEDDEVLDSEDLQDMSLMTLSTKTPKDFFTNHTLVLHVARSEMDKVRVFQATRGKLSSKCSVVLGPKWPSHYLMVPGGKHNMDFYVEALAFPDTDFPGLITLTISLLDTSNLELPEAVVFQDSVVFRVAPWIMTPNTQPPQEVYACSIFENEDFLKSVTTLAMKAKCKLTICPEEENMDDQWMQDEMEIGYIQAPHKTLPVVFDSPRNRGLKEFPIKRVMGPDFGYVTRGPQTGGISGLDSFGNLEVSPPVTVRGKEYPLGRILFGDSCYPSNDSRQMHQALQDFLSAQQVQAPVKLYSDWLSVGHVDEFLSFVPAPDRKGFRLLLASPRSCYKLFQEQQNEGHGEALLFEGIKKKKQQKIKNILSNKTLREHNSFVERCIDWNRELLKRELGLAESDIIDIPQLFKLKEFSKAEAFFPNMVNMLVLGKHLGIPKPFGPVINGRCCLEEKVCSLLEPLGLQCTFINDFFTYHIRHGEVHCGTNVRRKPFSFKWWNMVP

COC1=C(N)C(=O)c2ncccc2C1=O
IC50: inactive
